Results reported in ChEMBL document CHEMBL1129329, “Structure-activity studies of 6-substituted decahydroisoquinoline-3-carboxylic acid AMPA receptor antagonists. 2. Effects of distal acid bioisosteric substitution, absolute stereochemical preferences, and in vivo activity” (J Med Chem, 1996).
pIC50: −log10 of the molar value.

Assays:
[1] = target: T1, Glutamate receptor ionotropic, AMPA (Rattus norvegicus, UniProt P19490+P19491+P19492+P19493); assay: Antagonism at AMPA receptor by inhibition of depolarizations induced by 40 uM AMPA in rat cortical slice preparation.; format: functional
Glutamate NMDA receptor [2] = assay: Affinity of [3H]-CGS- 19755 radioligand to rat N-methyl-D-aspartate (NMDA) receptor; format: protein-complex assay
[3] = target: Glutamate receptor ionotropic, kainate; assay: Binding affinity against Ionotropic glutamate receptor kainate using [3H]-Kainic acid 19755 radioligand; format: protein-complex assay
Method in brief: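 Displacement of radioligand binding in rat cortical tissue: [3H]AMPA for AMPA sites, [3H]kainic acid for kainate sites. Assays run in triplicate unless otherwise indicated; some IC50 values come from a single assay.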

Glutamate NMDA receptor [4] = assay: Antagonism at NMDA receptor by inhibition of depolarizations induced by 40 uM NMDA in rat cortical slice preparation.; format: functional
[5] = target: T1, Glutamate receptor ionotropic, AMPA; assay: Binding affinity against Ionotropic glutamate receptor AMPA using [3H]AMPA 19755 radioligand; format: protein-complex assay
[6] = target: Glutamate receptor ionotropic, kainate; assay: Antagonism at Ionotropic glutamate receptor kainate by inhibition of depolarizations induced by 10 uM kainic acid in rat cortical slice preparation.; format: functional
[7] = target: T1, Glutamate receptor ionotropic, AMPA; assay: Compound was tested for Ionotropic glutamate receptor AMPA antagonistic activity by measuring its ability to inhibit depolarizations induced by 40 uM AMPA in rat cortical slice preparation.; format: functional
Glutamate NMDA receptor [8] = assay: Compound was tested for NMDA receptor antagonistic activity by measuring its ability to inhibit depolarizations induced by 40 uM NMDA in rat cortical slice preparation.; format: functional
[9] = target: Glutamate receptor ionotropic, AMPA (Rattus norvegicus, UniProt P19491+P19492+P19493+P19490); assay: Compound was tested for AMPA receptor antagonistic activity by measuring its ability to inhibit depolarizations induced by 40 uM AMPA in rat cortical slice preparation; agonist; format: functional
Glutamate receptor ionotropic, AMPA (Rattus norvegicus, UniProt P19491+P19492+P19493+P19490), sequence (P19491 whole entry): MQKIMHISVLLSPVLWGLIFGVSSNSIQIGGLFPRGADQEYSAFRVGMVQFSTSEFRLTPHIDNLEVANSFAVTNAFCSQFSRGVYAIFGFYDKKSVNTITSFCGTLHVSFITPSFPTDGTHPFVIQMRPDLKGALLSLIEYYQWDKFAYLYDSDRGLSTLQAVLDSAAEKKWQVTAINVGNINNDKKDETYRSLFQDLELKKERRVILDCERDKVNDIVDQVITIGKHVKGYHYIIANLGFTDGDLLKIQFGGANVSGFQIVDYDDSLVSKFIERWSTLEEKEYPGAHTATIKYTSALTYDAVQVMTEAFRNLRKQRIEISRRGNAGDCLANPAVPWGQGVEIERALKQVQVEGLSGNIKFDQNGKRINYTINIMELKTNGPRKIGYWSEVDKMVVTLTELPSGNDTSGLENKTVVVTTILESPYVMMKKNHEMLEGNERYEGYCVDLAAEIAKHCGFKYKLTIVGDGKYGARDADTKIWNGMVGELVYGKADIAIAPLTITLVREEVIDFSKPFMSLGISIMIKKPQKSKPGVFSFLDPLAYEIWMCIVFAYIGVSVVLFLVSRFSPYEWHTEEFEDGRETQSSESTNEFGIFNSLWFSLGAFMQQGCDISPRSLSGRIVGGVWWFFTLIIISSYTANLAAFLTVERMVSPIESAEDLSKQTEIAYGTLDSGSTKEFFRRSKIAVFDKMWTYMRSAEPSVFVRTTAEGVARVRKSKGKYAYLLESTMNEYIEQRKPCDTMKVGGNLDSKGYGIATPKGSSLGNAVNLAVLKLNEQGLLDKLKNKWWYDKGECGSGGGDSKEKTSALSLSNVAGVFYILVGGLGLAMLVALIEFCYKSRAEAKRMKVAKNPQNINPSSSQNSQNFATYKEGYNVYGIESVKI
Glutamate receptor ionotropic, AMPA (Rattus norvegicus, UniProt P19491+P19492+P19493+P19490), sequence (P19492 whole entry): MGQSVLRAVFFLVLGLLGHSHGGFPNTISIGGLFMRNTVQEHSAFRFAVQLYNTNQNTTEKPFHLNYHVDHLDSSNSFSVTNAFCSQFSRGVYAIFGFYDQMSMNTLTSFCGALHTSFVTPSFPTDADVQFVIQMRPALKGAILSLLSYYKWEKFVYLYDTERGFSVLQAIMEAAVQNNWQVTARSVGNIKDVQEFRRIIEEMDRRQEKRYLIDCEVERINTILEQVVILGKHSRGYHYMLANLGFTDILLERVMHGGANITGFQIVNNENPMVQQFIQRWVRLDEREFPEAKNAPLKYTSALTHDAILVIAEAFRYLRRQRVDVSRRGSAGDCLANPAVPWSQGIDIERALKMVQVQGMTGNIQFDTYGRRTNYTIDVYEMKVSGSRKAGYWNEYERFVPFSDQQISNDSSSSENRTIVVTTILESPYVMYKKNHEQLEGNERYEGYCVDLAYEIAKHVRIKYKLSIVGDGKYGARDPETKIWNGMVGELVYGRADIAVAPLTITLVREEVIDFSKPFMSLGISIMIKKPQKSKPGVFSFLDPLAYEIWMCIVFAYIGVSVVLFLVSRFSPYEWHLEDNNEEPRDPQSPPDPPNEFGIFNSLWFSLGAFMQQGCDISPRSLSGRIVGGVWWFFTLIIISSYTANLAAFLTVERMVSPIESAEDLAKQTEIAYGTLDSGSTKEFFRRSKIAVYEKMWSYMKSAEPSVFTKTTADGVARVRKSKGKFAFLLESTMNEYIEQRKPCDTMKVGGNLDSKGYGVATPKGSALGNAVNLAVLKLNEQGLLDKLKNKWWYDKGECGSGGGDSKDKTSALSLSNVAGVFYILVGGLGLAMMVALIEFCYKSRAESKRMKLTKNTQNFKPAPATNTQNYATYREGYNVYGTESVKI
Glutamate receptor ionotropic, AMPA (Rattus norvegicus, UniProt P19491+P19492+P19493+P19490), sequence (P19493 whole entry): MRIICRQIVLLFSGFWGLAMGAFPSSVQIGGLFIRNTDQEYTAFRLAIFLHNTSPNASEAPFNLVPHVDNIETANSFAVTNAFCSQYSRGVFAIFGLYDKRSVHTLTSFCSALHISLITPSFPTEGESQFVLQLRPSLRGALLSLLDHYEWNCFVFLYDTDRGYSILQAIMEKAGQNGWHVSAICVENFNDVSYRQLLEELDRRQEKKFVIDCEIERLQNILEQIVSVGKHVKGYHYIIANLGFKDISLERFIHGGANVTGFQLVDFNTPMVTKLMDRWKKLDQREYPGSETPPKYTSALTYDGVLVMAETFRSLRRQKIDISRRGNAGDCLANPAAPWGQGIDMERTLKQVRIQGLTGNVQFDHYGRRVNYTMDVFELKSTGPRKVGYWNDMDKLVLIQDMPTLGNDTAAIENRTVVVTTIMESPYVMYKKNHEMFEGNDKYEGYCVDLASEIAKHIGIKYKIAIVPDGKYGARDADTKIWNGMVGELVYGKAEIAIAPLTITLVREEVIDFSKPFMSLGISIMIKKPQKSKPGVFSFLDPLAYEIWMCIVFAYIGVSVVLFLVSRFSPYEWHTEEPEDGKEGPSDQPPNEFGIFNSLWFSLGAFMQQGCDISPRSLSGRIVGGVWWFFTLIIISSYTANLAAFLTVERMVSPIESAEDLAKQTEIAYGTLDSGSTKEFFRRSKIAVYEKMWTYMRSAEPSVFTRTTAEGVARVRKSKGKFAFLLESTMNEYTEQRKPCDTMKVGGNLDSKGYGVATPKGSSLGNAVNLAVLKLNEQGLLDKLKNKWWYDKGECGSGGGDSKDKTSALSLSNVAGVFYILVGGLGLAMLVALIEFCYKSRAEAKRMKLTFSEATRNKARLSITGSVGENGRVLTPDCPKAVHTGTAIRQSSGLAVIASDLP
Glutamate receptor ionotropic, AMPA (Rattus norvegicus, UniProt P19491+P19492+P19493+P19490), sequence (P19490 whole entry): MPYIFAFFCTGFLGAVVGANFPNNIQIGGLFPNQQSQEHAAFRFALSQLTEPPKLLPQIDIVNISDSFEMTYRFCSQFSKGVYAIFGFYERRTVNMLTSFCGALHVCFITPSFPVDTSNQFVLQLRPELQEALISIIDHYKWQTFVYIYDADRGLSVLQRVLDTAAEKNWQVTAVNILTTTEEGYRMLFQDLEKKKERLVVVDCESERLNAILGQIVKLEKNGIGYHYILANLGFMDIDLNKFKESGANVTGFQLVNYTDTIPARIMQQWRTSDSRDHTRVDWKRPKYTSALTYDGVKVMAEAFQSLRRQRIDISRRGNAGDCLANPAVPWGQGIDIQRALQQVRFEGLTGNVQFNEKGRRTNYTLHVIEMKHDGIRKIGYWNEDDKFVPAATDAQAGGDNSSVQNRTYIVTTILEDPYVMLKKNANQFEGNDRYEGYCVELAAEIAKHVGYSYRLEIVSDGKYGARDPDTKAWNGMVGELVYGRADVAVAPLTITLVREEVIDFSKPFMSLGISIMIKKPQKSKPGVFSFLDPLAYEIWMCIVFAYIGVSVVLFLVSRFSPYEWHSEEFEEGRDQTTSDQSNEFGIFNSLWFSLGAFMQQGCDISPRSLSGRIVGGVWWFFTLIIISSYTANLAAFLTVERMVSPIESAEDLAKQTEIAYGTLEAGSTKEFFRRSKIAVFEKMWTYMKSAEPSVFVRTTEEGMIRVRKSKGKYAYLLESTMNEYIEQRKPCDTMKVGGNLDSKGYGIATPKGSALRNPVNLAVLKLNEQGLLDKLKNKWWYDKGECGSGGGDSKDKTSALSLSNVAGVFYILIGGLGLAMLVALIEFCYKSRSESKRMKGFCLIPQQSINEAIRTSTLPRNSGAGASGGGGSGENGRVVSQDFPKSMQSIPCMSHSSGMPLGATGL

[10] = target: Glutamate receptor ionotropic, kainate; assay: Compound was tested for Ionotropic glutamate receptor kainate antagonistic activity by measuring its ability to inhibit depolarizations induced by 10 uM kainic acid in rat cortical slice preparation.; format: functional
Mus musculus [11] = assay: Effective dose to block maximal electroshock-induced convulsions in mice, administered intraperitoneally; format: functional; settings: ip
Mus musculus [12] = assay: Effective dose to block ATPA-induced muscle rigidity in mice at a dose of 30 mg/kg administered intraperitoneally; settings: ip
Mus musculus [13] = assay: (§1) Effective dose to produce neurological impairments in mice using the horizontal screen assay, administered intraperitoneally; format: functional; settings: ip
Method in brief: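 Mice dosed ip 30 min beforehand are placed on a horizontal screen, which is then turned upside down. Unimpaired mice climb back to the top within 2 min.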

Mus musculus [14] = assay: as §1; format: functional; settings: ip; remark: listed apart in the source
Method in brief: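 Mice dosed intraperitoneally 30 min before testing were placed on a horizontal screen, which was then turned upside down. Unimpaired mice climb back to the top within 2 min; failure indicates neurological impairment. This was done before MES testing.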

Mus musculus [15] = assay: Minimum effective dose to block the lethality induced by 200 mg/kg ip dose of NMDA; format: functional; settings: route intraperitoneal
Method in brief: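 Mice dosed ip 30 min before a 200 mg/kg ip NMDA challenge. Minimum effective dose is the lowest dose giving greater than 50% protection from lethality among all mice tested.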

SMILES	pIC50 [1]	pIC50 (Glutamate NMDA receptor [2])	pIC50 [3]	pIC50 (Glutamate NMDA receptor [4])	pIC50 [5]	pIC50 [6]	also measured
CCOC(=O)[C@@H]1C[C@H]2C[C@@H](CCC(=O)NS(=O)(=O)c3ccccc3)CC[C@H]2CN1C(=O)OC	< 4.00	< 4.00	< 4.00	< 4.00	< 4.00	< 4.00	–
O=C(O)[C@@H]1C[C@H]2C[C@H](CCP(=O)(O)O)CC[C@H]2CN1	< 4.00	< 5.00	–	< 4.00	< 5.00	< 4.00	–
CCOC(=O)[C@@H]1C[C@H]2C[C@@H](CCC(=O)NS(C)(=O)=O)CC[C@H]2CN1C(=O)OC	< 4.00	< 4.00	< 4.00	< 4.00	< 4.00	< 4.00	–
O=C(O)[C@@H]1C[C@H]2C[C@H](CSc3nn[nH]n3)CC[C@H]2CN1 (stereo in doubt; (+/-)28)	–	4.32	4.43	–	5.31	–	pIC50 [7]: 5.21; pIC50 (Glutamate NMDA receptor [8]): < 4.00
O=C(O)[C@@H]1C[C@H]2C[C@@H](Cn3nnnc3S)CC[C@H]2CN1 (racemic)	–	< 5.00	4.78	–	4.89	–	IC50 [9]: Agonist
O=C(O)[C@@H]1C[C@H]2C[C@@H](CCS(=O)(=O)O)CC[C@H]2CN1	4.50	4.21	< 4.00	< 4.00	4.94	4.00	–
O=C(CC[C@H]1CC[C@H]2CN[C@H](C(=O)O)C[C@H]2C1)Nc1nn[nH]n1	4.72	< 4.00	< 4.00	4.08	4.14	4.15	–
O=C(O)[C@@H]1C[C@H]2C[C@@H](CNc3nn[nH]n3)CC[C@H]2CN1 (racemic)	< 4.00	< 4.00	< 4.00	< 4.00	< 4.00	< 4.00	–
O=C(O)[C@@H]1C[C@H]2C[C@@H](CCc3nn[nH]n3)CC[C@H]2CN1 [TEZAMPANEL ANHYDROUS]	5.74	4.92	4.55	–	4.85	–	–
O=C(O)[C@@H]1C[C@H]2C[C@@H](CSc3nc[nH]n3)CC[C@H]2CN1	–	< 5.00	< 5.00	–	< 5.00	–	pIC50 [10]: < 4.00; pIC50 [7]: 4.16; pIC50 (Glutamate NMDA receptor [8]): < 4.00
O=C(O)[C@@H]1C[C@H]2C[C@@H](CSc3nn[nH]n3)CC[C@H]2CN1	–	4.74	4.80	–	6.22	–	pIC50 [10]: < 4.50; pIC50 [7]: 5.85; ED50 (Mus musculus [11]): 8.5 mg/kg; pIC50 (Glutamate NMDA receptor [8]): 4.64; ED50 (Mus musculus [12]): 8.1 mg/kg; ED50 (Mus musculus [13]): 20.1 mg/kg
O=C(O)[C@@H]1C[C@H]2C[C@@H](CS(=O)(=O)c3nnc[nH]3)CC[C@H]2CN1 (stereo in doubt; (-)36)	–	< 4.00	< 4.00	–	6.22	–	–
O=C(O)[C@@H]1C[C@H]2C[C@@H](CCCc3nnn[nH]3)CC[C@H]2CN1	–	–	–	–	–	–	ED50 (Mus musculus [11]): > 100 mg/kg; ED50 (Mus musculus [14]): > 100 mg/kg; ED50 (Mus musculus [12]): > 100 mg/kg
O=C(O)[C@H]1C[C@@H]2C[C@H](CS(=O)(=O)c3nc[nH]n3)CC[C@@H]2CN1	–	4.22	< 4.00	–	4.63	–	–
O=C(O)[C@H]1C[C@@H]2C[C@H](CSc3nn[nH]n3)CC[C@@H]2CN1	–	< 5.00	< 4.00	–	4.66	–	pIC50 [10]: < 4.50; pIC50 [7]: 4.70; pIC50 (Glutamate NMDA receptor [8]): < 4.00
O=C(O)[C@@H]1C[C@H]2C[C@@H](OCc3nn[nH]n3)CC[C@H]2CN1	–	–	–	–	–	–	ED50 (Mus musculus [15]): 80 mg/kg; ED50 (Mus musculus [11]): 24.7 mg/kg; ED50 (Mus musculus [14]): 21 mg/kg; ED50 (Mus musculus [12]): 30.6 mg/kg
